High-throughput results as filed in PubChem.
F508del corr = CFTR F508del correction in bronchial cells. CFBE cells, YFP halide quenching; stimulated with forskolin plus potentiator P3; % fluorescence drop versus neutral controls. activity (quench increase), % at 7.58 µM. 350,000 compounds, 0.36% hits;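 active = mean added fluorescence quench of at least 8% versus neutral control, with both replicates also reaching 8%; inconclusive = only one of the mean or replicate conditions met; inactive = mean below 8% and not both replicates reaching 8%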;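 note: cells transiently co-express mutant CFTR-F508del with the halide-sensitive YFP; corrector assay measuring rescue of mutant channel to the surface after 24 h compound exposure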
dFosB act-1 = mouse delta FosB homodimer activation; purified delta FosB, TAMRA-CDK5 oligo fluorescence polarization; percent of positive-control signal above neutral wells; activation, % at 25 µM; 340,000 compounds, 0.99% hits;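 active = mean activation above about 17%, with every replicate also reaching it, limit read from the data, passing the limit was not always enough; inconclusive = only one of the two conditions met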
Target sequence (P13346 whole entry, looked up): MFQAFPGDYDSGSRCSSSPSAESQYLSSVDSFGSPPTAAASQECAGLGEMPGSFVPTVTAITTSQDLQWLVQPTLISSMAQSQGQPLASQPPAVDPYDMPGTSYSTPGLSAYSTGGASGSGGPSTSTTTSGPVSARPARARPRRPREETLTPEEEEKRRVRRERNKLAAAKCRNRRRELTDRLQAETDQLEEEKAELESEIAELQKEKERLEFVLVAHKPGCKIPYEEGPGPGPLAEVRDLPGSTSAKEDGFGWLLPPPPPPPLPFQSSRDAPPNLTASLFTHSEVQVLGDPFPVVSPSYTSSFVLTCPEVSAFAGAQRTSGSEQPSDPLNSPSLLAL
S100A4 MyoIIA = S100A4-myosin IIA interaction inhibition | S100A4/TAMRA-MyoIIA peptide fluorescence polarization | 360,000 compounds, 0.14% hits | AID 652163 | inhibition, % at 10.7 µM | P26447;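 active = mean inhibition of at least 70% across replicates, with every replicate also reaching that level; inconclusive = mean inhibition reaches 70% but some replicates fall short; inactive = mean inhibition below 70%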
Target sequence (P26447 whole entry, looked up): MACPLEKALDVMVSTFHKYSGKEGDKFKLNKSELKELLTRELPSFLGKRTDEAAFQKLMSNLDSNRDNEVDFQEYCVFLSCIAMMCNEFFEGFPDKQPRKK
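Test system: S100A4 monomer protein. Medium: HEPES buffer with Ca2+, pH 7.2. Reagent: fluorescent myosin IIA peptide, 5 nM. Compound dosing: single-point compound testing. Timing: 5 min between mix addition and reading. Benchmarks: DMSO neutral and TFP positive wells.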
FGF22 binding = shifts melting point of recombinant human FGF22; Q9HCT0; recombinant FGF22 thermal shift, SYPRO orange fluorescence; percent of sucrose octasulfate shift, DMSO zero; activity (Tm shift, normalised), % at 9.99 µM; 340,000 compounds, 1.5% hits; AID 651658;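 active = mean Tm shift, scaled 0 neutral to 100 positive control, at about 1.3% or above, every replicate too, limit read from the data; inconclusive = no clear call, values can overlap the other calls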
Target sequence (Q9HCT0 whole entry, looked up): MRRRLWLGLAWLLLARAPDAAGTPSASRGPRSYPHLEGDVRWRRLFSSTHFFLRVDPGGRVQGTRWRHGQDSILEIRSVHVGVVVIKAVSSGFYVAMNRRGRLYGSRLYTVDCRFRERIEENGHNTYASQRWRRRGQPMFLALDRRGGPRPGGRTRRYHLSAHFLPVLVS
dFosB act-2 = delta FosB (mouse) homodimer activation; shares compounds with dFosB act-1; purified delta FosB, TAMRA-CDK5 oligo fluorescence polarization; normalised: neutral wells 0, positive control 100; activation, % at 24.9 µM; 2,400 tested, under 10 active; AID 588690;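 active = highest replicate activation at or above 34% and every replicate reaching that threshold; inconclusive = meets only one of the two criteria; inactive = meets neither criterion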;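 note: higher polarization means more probe DNA bound by delta FosB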
Numbers without * were called inactive; ? = inconclusive; . = no result given. Most compounds without a hit are left out; they make up all but 2.2% or so of the library.

SMILES	F508del corr	dFosB act-1	S100A4 MyoIIA	FGF22 binding	dFosB act-2
Cn1cnc(S(=O)(=O)N[C@H]2C=C[C@@H](CC(=O)Nc3ccc(-c4ccccc4)cc3)O[C@H]2CO)c1	2.5	.	2.6	0.1	.
COc1ccc(NC(=O)N(C)C[C@@H]2Oc3ccc(N(C)C)cc3C(=O)N([C@@H](C)CO)C[C@H]2C)cc1	0.1	.	13.9	1.2	.
O=C(CSc1n[nH]c(-c2ccc(S(=O)(=O)N3CCCCC3)cc2)n1)Nc1nccs1	.	63.6*	.	.	5.1
CN(CC(=O)Nc1c(Cl)cccc1Cl)C(=O)CNC(=O)c1sc2ccccc2c1Cl	-3.6	34.7*	-1.6	0.1	-2.0
Cn1nc(-c2ccc(C(=O)Nc3ccc(F)cc3)cc2)c2ccccc2c1=O	.	51.4*	.	.	-1.7
c1ccc2c(c1)-c1nc3ccccc3cc1C2N1CCCCC1 (configuration not stated)	-1.2	.	-7.1	-0.3	.
CCCNC(=O)N(C)C[C@H]1Oc2ncc(-c3ccc(OC)cc3)cc2C(=O)N([C@H](C)CO)C[C@H]1C	1.1	.	3.6	-0.1	.
O=C(O)C[C@@H]1C[C@@H]2c3cc(NS(=O)(=O)c4ccccc4)ccc3O[C@@H]2[C@H](CO)O1	1.5	.	5.7	.	.
COc1ccc(-c2cc(C(=O)Nc3nc4c(C)cccc4s3)c3ccccc3n2)cc1OC	.	39.1*	.	.	1.2
CCOC(=O)c1c(C)nc2sc(C(=O)Nc3ccc(C(C)=O)cc3)c(N)c2c1-c1ccc(OC)cc1	.	18.7*	.	.	-0.5
CC(=O)n1cc(/C=N/NC(=O)c2ccc(Cl)cc2)c2ccccc21	-0.4	6.1	9.1	-0.1	.
O=C(C[C@@H]1C[C@@H]2c3cc(NC(=O)C4CCC4)ccc3O[C@@H]2[C@@H](CO)O1)NCc1cccc(F)c1	-5.3	.	-1.0	-0.6	.
C[C@@H]1CN([C@@H](C)CO)C(=O)c2cccc(NC(=O)Nc3ccc4c(c3)OCO4)c2O[C@H]1CN(C)Cc1ccc(Oc2ccccc2)cc1	-1.4	.	-6.4	-0.3	.
COCCNC(=O)/C(C#N)=C/c1ccc(C)o1	-0.1	-1.5	1.8	0.3	.
Cc1ccc(-c2nc(SCC(=O)c3c(N)n(C)c(=O)n(C)c3=O)n[nH]2)cc1	3.2	32.3*	-0.9	0.7	0.0
O=C(Cc1ccccn1)NCC[C@@H]1CC[C@H](NS(=O)(=O)c2ccc(F)cc2)[C@@H](CO)O1	-1.4	.	-3.3	0.0	.
CCC(=O)N1[C@@H](CO)[C@@H]2c3ccccc3N(S(=O)(=O)c3ccccc3)C[C@@H]21	2.2	.	-10.2	-0.2	.
CO[C@@H]1CN(C)C(=O)c2cc(NS(=O)(=O)c3ccc(-c4ccccc4)cc3)ccc2OC[C@H](C)NC[C@H]1C	-4.0	.	11.7	-0.4	.
NS(=O)(=O)c1ccc(CCNC(=O)c2cc(-c3ccccn3)nc3ccc(Br)cc23)cc1	.	32.0*	-30.2	43.1*	-5.8
CC(=O)Nc1ccc(-c2cc(-c3ccc(NC(C)=O)cc3)nc(-c3ccc(NC(C)=O)cc3)n2)cc1	-0.9	54.1*	-3.2	.	0.3
COc1ccc(-c2[nH]ncc2/C=N/NC(=O)c2ccc(Br)cc2)c(OC)c1	1.5	7.8	-4.8	0.1	.
COCCn1c(SCC(=O)c2c(N)n(C3CC3)c(=O)[nH]c2=O)nnc1-c1ccc(Cl)cc1	-5.3	20.6*	1.5	0.4	0.7
CSC1=N/C(=C\c2c(F)cccc2Cl)C(=O)S1	.	3.2	.	.	.
Cn1nc(C(=O)NCC(=O)Nc2ccc(F)c(F)c2)ccc1=O	-2.3	.	-1.0	-0.3	.
CN(C)CCCN(C(=O)c1cc(-c2cccs2)nc2ccccc12)c1nc2ccc(F)cc2s1	0.1	28.1*	3.1	-0.2	4.9
SMILES	F508del corr	dFosB act-1	S100A4 MyoIIA	FGF22 binding	dFosB act-2
O=C(O)c1nn(CC(=O)N2CCN(S(=O)(=O)c3ccc(Cl)cc3)CC2)c(=O)c2ccccc12	-4.8	30.1*	2.2	0.1	4.1
COc1cccc(C(=O)Nc2nnc(-c3ccc(OC)cc3OC)s2)c1	-1.8	38.6*	1.0	0.2	7.2
COc1ccc(C#Cc2ccc3c(c2)[C@H]2[C@H](CCN2C(=O)C2CCC2)[C@@H](CO)N3)cc1	3.1	.	5.0	.	.
Clc1ccc2[nH]c3c(NCCCN4CCOCC4)ncnc3c2c1	.	22.0*	.	.	0.3
COc1ccccc1-c1nnc(NC(=O)c2ccc3c(c2)OCO3)s1	-0.5	59.2*	-5.0	-0.4	1.8
COc1cccc(C(=O)Nc2nnc(-c3ccc(Cl)cc3)o2)c1	1.3	22.8*	-0.4	0.2	-1.5
Cc1cc(C)nc(NCc2ccc(Cl)cc2)n1	0.8	2.2	1.2	0.3	.
C[C@@H]1CN([C@@H](C)CO)S(=O)(=O)c2ccc(-c3cccnc3)cc2O[C@@H]1CN(C)C(=O)c1cccc(F)c1	0.4	.	-0.1	-0.1	.
CCc1nn(CC(=O)NCCC2=CCCCC2)c(=O)c2cc3cc(F)ccc3n12	-1.1	40.6*	0.8	0.2	-5.7
O=C(Cn1cc(CN2C(=O)COC[C@H]2c2ccccc2)nn1)Nc1nccs1	-0.7	.	3.3	0.3	.
CN(C)C(=O)C[C@@H]1CC[C@H]2[C@H](COc3ccc(NC(=O)C4CCC4)cc3C(=O)N2C)O1	0.3	.	-4.1	.	.
CCN(CC)CCN(C(=O)c1ccc2c(c1)CCCC2)c1nc2c(C)cccc2s1	-0.1	29.3*	-4.2	0.0	-4.8
C[C@H](CO)N1C[C@H](C)[C@H](CN(C)C(=O)C2CC2)Oc2cc(Br)ccc2S1(=O)=O	3.0	.	-5.0	-0.2	.
N/C(=N\OC(=O)/C=C/c1ccccc1)c1cccnc1	1.4	-0.6	1.1	43.2*	.
CCC(=O)N1CCCCN2[C@H](C1)[C@H](c1ccc(-c3cccc(C(=O)N(C)C)c3)cc1)[C@@H]2CO	0.1	.	-8.6	-0.1	.
COc1cc(NC(=O)c2ccc(Cl)cc2Cl)ccc1-c1cc2ccccc2oc1=O	.	23.9*	.	.	6.2
CC(=O)n1cc(/C=N/NC(=O)c2cccc(O)c2)c2ccccc21	1.6	27.4*	-4.9	-0.1	6.0
Cc1ccccc1-n1nnnc1SCC(=O)NNC(=O)c1ccc(NC(=O)CC#N)cc1	-10.5	47.4*	-3.6	-0.3	0.3
Cc1nn(-c2ccc(F)cc2)c(Cl)c1/C=N/NC(=O)c1cccs1	.	39.1*	.	.	-3.0
CCOc1ccc(-n2c(SCC(=O)Nc3ccc(CC)cc3)nc3n[nH]c(C)c3c2=N)cc1	-3.6	?	-36.3	42.5	.
CN(C)c1ccc2c(c1)[C@@H]1C[C@H](CC(=O)NCc3ccccc3)O[C@@H](CO)[C@@H]1O2	3.2	.	-4.5	0.1	.
NC(=O)c1nsc(C(=O)N(c2ccccc2F)C(C(=O)NCc2ccc(F)cc2)c2ccc(O)cc2)c1N (configuration not stated)	2.4	43.6*	2.5	-0.4	4.8
Cc1[nH]nc(-c2ccc(OCc3cnn(-c4ccccc4)c3)cc2O)c1Oc1ccccc1F	.	-0.6	.	.	.
CCOc1ccc(CNC(=O)Cn2nc(C)c3c(C)n(-c4ccc(C)cc4)nc3c2=O)cc1	3.4	59.0*	-0.5	-0.3	5.7
Cc1ccc(-n2nnc3c(=O)n(CC(=O)NCc4ccccc4)cnc32)cc1	1.4	26.8*	-1.9	-0.1	4.1
